Here are results for 3 molecules from ChEMBL document CHEMBL4613251, “Meliponamycins: Antimicrobials from Stingless Bee-Associated Streptomyces sp” (J Nat Prod, 2020).

In one assay the test system is THP-1. The assay is described as follows: Cytotoxicity against human THP1 cells assessed as reduction in cell viability after 120 hrs by alamar blue assay. It counts as cell-based. To be noted: THP-1, 120 h. The essentials:
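THP-1 cells were seeded at 2 × 10^4/well in RPMI-1640 + 10% FCS with 20 ng/mL PMA and differentiated for 72 h (37 °C, 5% CO2). Serial 2-fold dilutions from 10 mM DMSO stocks were added for 120 h. Alamar Blue was then added for 3 h, and fluorescence was read at ex 536 / em 588 nm as % of untreated control. n = 2 biological replicates; doxorubicin control.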

Another assay concerns Leishmania infantum. The assay is described as follows: Antileishmanial activity against intracellular amastigote stage of Leishmania infantum MHOM/MA/67/ITMAP-263 infected in THP1 cells after 120 hrs by giemsa-staining based inverted microscopic mehod. It is filed as functional, organism-based. To be noted: MHOM/MA/67/ITMAP-263, THP-1, 120 h. In short, it runs like this: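 THP-1 monocytes seeded at 2 × 10^4/well and differentiated to macrophages with 20 ng/mL PMA for 72 h (37 °C, 5% CO2). They were then infected with late-stage promastigotes (2 × 10^5/well; promastigotes grown in M199 + 10% FCS, 28 °C). Extracellular parasites were removed after 24 h, and 2-fold serial dilutions from 10 mM DMSO stocks were added for 120 h. Cells were methanol-fixed and Giemsa-stained, and amastigotes per macrophage were counted microscopically as % of untreated control. IC50 from a variable-slope fit; n = 2 biological replicates; miltefosine control.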

A further assay concerns Paenibacillus larvae. The assay is described as follows: Antibacterial activity against Paenibacillus larvae ATCC 9545 assessed as reduction in microbial growth by CLSI based broth microdilution method. It is filed as functional. The essentials:
(§1)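 MIC by broth microdilution following CLSI guidelines; strains propagated in ISP-2 medium. Compounds added from a 0.125 mg/mL DMSO stock, highest final concentration 6.9 μg/mL, then serial 2-fold dilutions with DMSO diluted alongside. Tetracycline served as positive control for both strains.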

Another assay deals with Staphylococcus aureus. Put plainly: Antibacterial activity against Staphylococcus aureus INCAS0039 assessed as reduction in microbial growth by CLSI based broth microdilution method. It is filed as functional. In short, it runs like this:
as §1
Background: Dilution methods test growth across graded concentrations, often in twofold steps.

Regarding `COc1cccc2c1C(=O)c1c(O)c3c(c(O)c1C2=O)C[C@@](O)(C(=O)CO)C[C@@H]3O[C@H]1C[C@H](N)[C@H](O)[C@H](C)O1` [DOXORUBICIN], the half-maximal inhibitory concentration (IC50) (in general, the concentration that gives 50% inhibition) in the assay with THP-1 was found to be 1800 nM. On to `CCCCCCCCCCCCCCCCOP(=O)([O-])OCC[N+](C)(C)C` [MILTEFOSINE], for which, in the assay on Leishmania infantum, half-maximal inhibition (IC50) required 2400 nM.

Take `CN(C)[C@@H]1C(O)=C(C(N)=O)C(=O)[C@@]2(O)C(O)=C3C(=O)c4c(O)cccc4[C@@](C)(O)[C@H]3C[C@@H]12` [TETRACYCLINE]: the MIC (commonly the smallest concentration in the dilution series that meets the test's criterion for growth inhibition) amounted to 7.76 µM in the assay with Paenibacillus larvae and 0.05 µg/mL in the assay on Staphylococcus aureus.
